Laboratory results from ChEMBL document CHEMBL1914438, “Synthesis and biological activity of novel N-cycloalkyl-(cycloalkylaryl)-2-[(3-R-2-oxo-2H-[1,2,4]triazino[2,3-c]quinazoline-6-yl)thio]acetamides” (2011).

Legend:
Format in all cases: functional
786-0 = assay: Cytotoxicity against human 786-0 cells assessed as cell growth at 10^-5 M after 48 hrs by SRB assay; details: 786-0, 48 h, read-out: Activity
Method in brief: (§1)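 NCI 60-cell-line one-dose primary screen: cells inoculated and preincubated 24–48 h, then test agent added at a single 10^-5 M concentration for a further 48 h. Endpoint is sulforhodamine B protein staining read spectrophotometrically. Reported as percent growth relative to untreated control cells.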

SK-MEL-2 = assay: Cytotoxicity against human SK-MEL-2 cells assessed as cell growth at 10^-5 M after 48 hrs by SRB assay; details: SK-MEL-2, 48 h, read-out: Activity
Method in brief: (§2)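 NCI human tumor cell line panel from nine cancer types. Each line was inoculated and preincubated 24–48 h, then exposed to a single concentration (10^-5 M) for 48 h. Growth was read by sulforhodamine B protein staining, measured spectrophotometrically. Value reported as percent growth of treated cells relative to untreated controls.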

[1] = tested on: Photobacterium leiognathi; assay: Antibacterial activity against Photobacterium leiognathi Sh1 assessed as inhibition of bacterial luminescence at 0.25 mg/mL after 10 mins by bioluminometry-based acute action test; design: scale not given: the % may be the effect or the level left
Method in brief: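 Marine P. leiognathi Sh1 (Azov Sea shrimp isolate) diluted in chloride solution to 10^5 cells/mL; compounds suspended in DMSO mixed with 1 mL bacterial suspension. Acute test: 10 min at 25 °C, then bioluminescence measured by bioluminometer as % of compound-free control. Tetracycline reference.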

IGROV-1 = assay: Growth inhibition of human IGROV1 cells after 48 hrs by SRB assay; details: IGROV-1, 48 h
Method in brief: (§3)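 NCI panel of about 60 human tumor lines, 48 h continuous exposure at five 10-fold dilutions from 10^-4 to 10^-8 M. SRB protein staining was read as absorbance at time zero, in untreated controls and at each concentration. GI50 is the concentration giving 50% lower net protein increase than controls. TGI is where Ti = Tz, and LC50 is 50% protein loss versus start.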

BT-549 = assay: Cytotoxicity against human BT549 cells assessed as cell growth at 10^-5 M after 48 hrs by SRB assay; details: BT-549, 48 h, read-out: Activity; method in brief: as §1
SW-620 = assay: Cytotoxicity against human SW620 cells assessed as cell growth at 10^-5 M after 48 hrs by SRB assay; details: SW-620, 48 h, read-out: Activity; method in brief: as §2
SR = assay: Cytotoxicity against human SR cells assessed as cell growth at 10^-5 M after 48 hrs by SRB assay; details: read-out: Activity; method in brief: as §2
NCI-H322M = assay: Cytotoxicity against human NCI-H322M cells assessed as cell growth at 10^-5 M after 48 hrs by SRB assay; details: read-out: Activity; method in brief: as §2
PC-3 = assay: Cytotoxicity against human PC3 cells assessed as cell growth at 10^-5 M after 48 hrs by SRB assay; details: PC-3, 48 h, read-out: Activity; method in brief: as §2
DU-145 = assay: Growth inhibition of human DU145 cells after 48 hrs by SRB assay; details: DU-145, 48 h; method in brief: as §3
HT-29 = assay: Growth inhibition of human HT-29 cells after 48 hrs by SRB assay; details: HT-29, 48 h; method in brief: as §3
SF-268 = assay: Cytotoxicity against human SF268 cells assessed as cell growth at 10^-5 M after 48 hrs by SRB assay; details: SF-268, 48 h, read-out: Activity; method in brief: as §2
LOX IMVI [2] = assay: Growth inhibition of human LOXIMVI cells after 48 hrs by SRB assay; method in brief: as §3
NCI-H460 = assay: Cytotoxicity against human NCI-H460 cells assessed as cell growth at 10^-5 M after 48 hrs by SRB assay; details: NCI-H460, 48 h, read-out: Activity; method in brief: as §2
LOX IMVI [3] = assay: Cytotoxicity against human LOXIMVI cells assessed as cell growth at 10^-5 M after 48 hrs by SRB assay; details: read-out: Activity; method in brief: as §1
[4] = Cytotoxicity against human Hs 578T cells assessed as cell growth at 10^-5 M after 48 hrs by SRB assay; details: read-out: Activity; method in brief: as §1
HCT-116 = assay: Cytotoxicity against human HCT116 cells assessed as cell growth at 10^-5 M after 48 hrs by SRB assay; details: HCT-116, 48 h, read-out: Activity; method in brief: as §1
[5] = tested on: Photobacterium leiognathi; assay: Antibacterial activity against Photobacterium leiognathi Sh1 assessed as inhibition of bacterial luminescence at 0.025 mg/mL after 10 mins by bioluminometry-based chronic action test; design: scale not given: the % may be the effect or the level left; details: in the assay text read “after 16 to 18 hrs” for “after 10 mins”
Method in brief: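 Chronic (growth plus luminescence) test with P. leiognathi Sh1 at 10^5 cells/mL in chloride solution, compounds added in DMSO. After 10 min at 25 °C, growth medium added at 1:50 and the mix incubated 16–18 h at 30 °C. Luminescence then measured by bioluminometer as % of untreated control. Tetracycline reference.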

OVCAR-4 = assay: Cytotoxicity against human OVCAR4 cells assessed as cell growth at 10^-5 M after 48 hrs by SRB assay; details: OVCAR-4, 48 h, read-out: Activity; method in brief: as §2
T47D = assay: Growth inhibition of human T47D cells after 48 hrs by SRB assay
Method in brief: (§4)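 NCI 60-cell-line human tumor panel. Cells were inoculated and preincubated for 24–48 h, then exposed continuously to compound for 48 h. Primary screen used a single 10^-5 M concentration. Growth was measured by sulforhodamine B protein staining, read spectrophotometrically, and reported as percent growth versus untreated controls. Selected compounds were also run at five 10-fold dilutions (10^-4 to 10^-8 M) to derive GI50 from time-zero-corrected absorbances.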

M14 = assay: Cytotoxicity against human M14 cells assessed as cell growth at 10^-5 M after 48 hrs by SRB assay; details: M14, 48 h, read-out: Activity; method in brief: as §1
Aspergillus niger = assay: Antifungal activity against Aspergillus niger assessed as zone of inhibition at 0.1 mg/mL after 48 to 72 hrs by stiff-plate agar-diffusion method; details: read-out: DIZ
SNB-75 = assay: Cytotoxicity against human SNB75 cells assessed as cell growth at 10^-5 M after 48 hrs by SRB assay; details: SNB-75, 48 h, read-out: Activity; method in brief: as §2
ACHN = assay: Cytotoxicity against human ACHN cells assessed as cell growth at 10^-5 M after 48 hrs by SRB assay; details: read-out: Activity; method in brief: as §1
CAKI-1 = assay: Growth inhibition of human Caki1 cells after 48 hrs by SRB assay; details: CAKI-1, 48 h; method in brief: as §3
HOP-92 = assay: Cytotoxicity against human HOP92 cells assessed as cell growth at 10^-5 M after 48 hrs by SRB assay; details: HOP-92, 48 h, read-out: Activity; method in brief: as §1
SF-295 = assay: Growth inhibition of human SF295 cells after 48 hrs by SRB assay; details: SF-295, 48 h; method in brief: as §4
[6] = read-out: pLC50 (the source's name) (converted)

CCC1C2CCC(C2)C1NC(=O)CSc1nc2ccccc2c2nc(=O)c(-c3ccc(OC)cc3)nn12 (stereo unspecified)
growth at 10 µM (786-0): 77.7%
growth at 10 µM (SK-MEL-2): 56.5%
Activity [1]: 90.9%
GI50 (IGROV-1): 2.69 µM
CC50 (IGROV-1; [6]): > 50.1 µM
TGI (IGROV-1; read-out: pTGI (converted)): 36.3 µM
growth at 10 µM (BT-549): 90.9%
growth at 10 µM (SW-620): 45.9%
growth at 10 µM (SR): 7.67%
growth at 10 µM (NCI-H322M): 65.6%
growth at 10 µM (PC-3): 55.1%
GI50 (DU-145): 3.16 µM
CC50 (DU-145; [6]): > 50.1 µM
TGI (DU-145; read-out: pTGI (converted)): 37.2 µM
GI50 (HT-29): 3.24 µM
CC50 (HT-29; [6]): > 50.1 µM
TGI (HT-29; read-out: pTGI): > 50.1 µM
growth at 10 µM (SF-268): 66.3%
GI50 (LOX IMVI [2]): 3.55 µM
CC50 (LOX IMVI [2]; [6]): > 50.1 µM
TGI (LOX IMVI [2]; read-out: pTGI (converted)): 18.2 µM
growth at 10 µM (NCI-H460): 56%
growth at 10 µM (LOX IMVI [3]): 70.5%
growth at 10 µM [4]: -9.67%
growth at 10 µM (HCT-116): 64.3%
Activity [5]: 85.3%
growth at 10 µM (OVCAR-4): -58.5%
GI50 (T47D): 3.72 µM
CC50 (T47D; [6]): > 50.1 µM
TGI (T47D; read-out: pTGI): > 50.1 µM
growth at 10 µM (M14): 44.2%
zone of inhibition at 100 µg/mL (Aspergillus niger): 0 mm
growth at 10 µM (SNB-75): 4.94%
growth at 10 µM (ACHN): -17.1%
GI50 (CAKI-1): 3.72 µM
CC50 (CAKI-1; [6]): > 50.1 µM
TGI (CAKI-1; read-out: pTGI (converted)): 38.9 µM
growth at 10 µM (HOP-92): 57%
GI50 (SF-295): 3.47 µM
CC50 (SF-295; [6]): > 50.1 µM
TGI (SF-295; read-out: pTGI (converted)): 21.9 µM
